The results in this text go back to PubChem BioAssay AID504382 (The Scripps Research Institute Molecular Screening Center, 2011).

In all, about 2,500 compounds went through this assay and about 460 (18%) were called active. Not all results are given here. A number with no mark means an inactive call.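 How the source made its calls: active means mean activation above a cutoff of low control average plus 3 SD from the earlier screen (cut at about 12% in these data); inactive means the rest.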

This assay is described as follows: compound fluorescence interference without thin filaments, confirmation, artefact control for cardiac RTF calcium sensitizer project, biochemical (AID 504382). The conditions noted are these: IANBD fluorescence interference counterscreen, buffer, EC20 Ca2+; at 7.2 µM; active compounds read high; scaled: EC20 calcium 0, EC100 calcium 100. Put shortly: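 Technique: fluorescence, 480/540 nm / Medium: MOPS-based buffer with KCl, MgCl2, EGTA, NTA, DTT, pH 7.2 / Probe or stimulus: calcium at EC20 level, 0.472 mM final / Repeats: triplicate wells per compound / Times: 15 min compound exposure at 25 °C / Measure: compound fluorescence interference relative to control well signal range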
(Counterscreens check selectivity or assay interference.)
Consider `CC[n+]1c(/C=C/N(C)c2ccccc2)oc2ccc(F)cc21`, for which the fluorescence artifact activation is 0.51%. In the case of `O=C(c1ccc(Cn2cc([N+](=O)[O-])cn2)o1)N1N=C(C(F)F)CC1(O)C(F)F` (stereo unspecified), the fluorescence artifact activation was 3.96%.

With `COc1cc(/C=C2\SC(=O)NC2=O)ccc1Oc1ccc([N+](=O)[O-])cn1`, the fluorescence artifact activation was 25% (active).

For `Cc1cc(=O)oc2c3c(cc(OCC(=O)NCc4ccccn4)c12)OC(C)(C)CC3`, the fluorescence artifact activation is 0.25%. The figure for `Cc1ccnc2nc(C(=O)OCC(=O)NCCc3ccccc3)nn12` is 7.51%. As for `CCOC(=O)c1ccc(N2C(=O)C3C(C2=O)C(C(=O)c2ccc(Cl)cc2)N2CCCC32)cc1` (stereo unspecified), the fluorescence artifact activation was 1.5%. As for `COc1ccc(CNC(=O)C(C#N)c2nc3ccccc3nc2N2CCCC2)cc1` (stereo unspecified), the fluorescence artifact activation is -0.08%. The figure for `COc1ccccc1NS(=O)(=O)c1cc(NC(=O)CCNC(C)=O)ccc1N1CCCCC1` is 0.74%. For the molecule `CCOc1c2ccc(C(=O)NCc3ccc(C)cc3)cc2nn1CCOC`, the fluorescence artifact activation is 0.08%. The figure for `COc1ccc(C2c3ccc(O)cc3Oc3ncn(Cc4ccccc4)c(=N)c32)cc1OC` (stereo unspecified) is 0.06%; for `N#C/C(=C\c1ccc(-c2ccc(F)cc2)o1)C(=O)Nc1nc(-c2cccs2)cs1` it is 15.1% (active); for `COc1ccccc1-c1nnc(SCc2nc3ccccc3s2)n1C` it is 7.19%. Under `Cn1nc(C(F)(F)F)c(-c2ccc(Br)cc2)c1NC(=O)c1ccco1` stands 0.14%.

Take `COC(=O)c1cc2c(=O)c3ccccc3oc2nc1/C=C/N(C)C`: the fluorescence artifact activation was 0.12%. For the molecule `Cc1cccc(-n2c(C)cc(C=C3C(=O)c4ccccc4C3=O)c2C)c1`, the fluorescence artifact activation is -0.01%. Consider `CCOc1ccc(C(=O)NC2CCN(C(=O)Nc3ccccc3OC)CC2)cc1`, for which the fluorescence artifact activation is -0.03%. The figure for `COc1ccc(OC)c(NC(=S)Nc2ccccc2)c1` is -0.01%; for `COc1ccccc1N1C(=O)C2C(C(=O)c3ccccc3)=NN(c3ccccc3)C2C1=O` (stereo unspecified) it is 1.87%.

Consider `Cc1ccc(C)c(NC(=O)CCN2CCOCC2)c1`, for which the fluorescence artifact activation is -0.02%. Under `Cc1ccc(-c2nn(-c3ccccc3)cc2/C=C2\SC(=S)N(CCCCCC(=O)O)C2=O)o1` stands 3.75%; under `CCN(CC)C(=O)c1ccc(/C=C/c2c[nH]c3ccccc23)[n+](C)c1`, 0.26%. The figure for `Cc1ccc(Cn2c(Sc3nnc(C)s3)nc3c2c(=O)[nH]c(=O)n3C)cc1` is 42.6% (active); for `CCOc1ccc(C2C(C#N)=C(N)SC(N)=C2C#N)c(OCC)c1` it is 0.05%; for `COc1ccc(N=C2NC(=O)S/C2=C\c2ccc(N(C)C)cc2)cc1` it is 9.11%. For `COc1ccc(/C=C2\Oc3cc(OCC(N)=O)ccc3C2=O)cc1OC`, the fluorescence artifact activation is 0.06%. As for `CCSc1cc(N2CCCC2)nc(-c2ccc(Cl)cc2)n1`, the fluorescence artifact activation is 0.62%. The figure for `C[C@H](CO)N1C[C@H](C)[C@@H](CN(C)Cc2ccc(Oc3ccccc3)cc2)Oc2c(NC(=O)C3CC3)cccc2C1=O` is 20.1% (active); for `CCOC(=O)CC(=O)CSc1nc(-c2ccc3c(c2)OCO3)cc(C(F)(F)F)c1C#N` it is 0.09%.

In the case of `CCc1ccc(/C=N/n2c(C)cc(C)c(C#N)c2=O)cc1`, the fluorescence artifact activation is 0.12%.

`C=CCN1C=CC(=CC=C(C#N)C#N)C=C1`: the fluorescence artifact activation is 251% (active). Consider `CC1=Nc2ccccc2/C1=C\c1nc(-c2ccc(F)cc2)oc1O`, for which the fluorescence artifact activation was 0.71%. The figure for `CC(C)(C)NC(=O)[C@@H]1CN(Cc2cccnc2)CCN1C[C@@H](O)C[C@@H](Cc1ccccc1)C(=O)N[C@H]1c2ccccc2C[C@H]1O` is 54.1% (active); for `c1ccc2c(c1)CN1CCCC1=N2` it is -0.08%; for `CCOC(=O)CCC(=O)NCc1ccc2c(c1)cc(C)n2C` it is 0.01%. Under `COc1cc(N2CCCC2)c(OC)cc1/C=C(/C#N)c1ccc(Br)cc1` stands 0.93%; under `COC(=O)CCC(=O)OC1(C)C(=O)C2=CN(Cc3ccc(OC)cc3)C(c3ccc(OC)cc3)=CC2=C(Br)C1=O` (stereo unspecified), -0.01%. For `O=C(Nc1ccc(Cl)c(Cl)c1)Nc1ccc([N+](=O)[O-])cn1`, the fluorescence artifact activation was 8.85%.

`CN1CCCC(OC(=O)c2ccccc2Br)C1` (stereo unspecified): the fluorescence artifact activation was 20.7% (active). Under `COC(=O)c1ccc2c(c1)NC1=C(C(=O)CC(C)(C)C1)C(c1ccncc1)N2` (stereo unspecified) stands 0.26%. Consider `Cc1cc(S(=O)(=O)N2CCCC(C(=O)Nc3ccc(C(=O)O)cc3)C2)ccc1Cl` (stereo unspecified), for which the fluorescence artifact activation was 1.39%. Under `O=C(O)CCCN1C(=O)/C(=C/c2cn(-c3ccccc3)nc2-c2cccs2)SC1=S` stands 54.1% (active); under `CCN1CCN(Cc2c(O)ccc3c2O/C(=C\c2ccccc2)C3=O)CC1`, 2.91%; under `C(=Cc1c[nH]c2ccccc12)c1nccc2ccccc12`, 1.55%.

As to `COC(=O)c1ccc(-c2ccc(F)cc2)nc1C`, the fluorescence artifact activation was -0.07%. The figure for `O=C(O)c1ccccc1CSc1nnnn1-c1ccccc1` is 13.5% (active). Under `COc1cc(OC)c(C(=O)OC(C)C(=O)Nc2cccc(C(F)(F)F)c2)cc1OC` (stereo unspecified) stands 1.83%. Under `COC(=O)CCN(C(=O)c1ccc([N+](=O)[O-])cc1)c1ccccn1` stands 4.76%; under `O=C(COc1ccccc1)NC(=S)Nc1cccc(NC(=O)c2ccccc2Cl)c1`, 0.01%.

In the case of `O=C1C(=Cc2ccco2)CCCC1=Cc1ccco1`, the fluorescence artifact activation is 6.25%. For `Cc1ccc(NC2OC(C(O)CO)C(O)C2O)cc1[N+](=O)[O-]` (stereo unspecified), the fluorescence artifact activation was 5.79%. Under `CCOC(=O)CCc1c(C)nc(-n2[nH]c(C)c(CCO)c2=O)[nH]c1=O` stands 0.03%; under `COc1ccc2cc(C(=O)N/N=C/c3sc4ccccc4c3O)ccc2c1`, 93.2% (active); under `COC(=O)CCCNC(=O)CCc1nnc(-c2ccc(-c3ccccc3)cc2)o1`, -0.05%. As for `CCOc1c2ccc(C(=O)NCCc3cccs3)cc2nn1CC`, the fluorescence artifact activation was 0.58%. For the molecule `COc1ccc(C2CC(c3ccncc3)=NN2c2ccc(S(N)(=O)=O)cc2)cc1` (stereo unspecified), the fluorescence artifact activation was 1.86%. Take `O=C1CCCC(=NNC(=O)c2cc3ccccc3cc2O)C1`: the fluorescence artifact activation is 0.08%.

Consider `Cc1ccc(S(=O)(=O)NC(C)(C)CN2CCC(Cc3ccccc3)CC2)cc1`, for which the fluorescence artifact activation is 3.9%.

For `O=[N+]([O-])c1ccc(N/N=C/c2ccc(OCc3cccc4ccccc34)cc2)nc1`, the fluorescence artifact activation was -0.02%.

As to `CN1CCC(N(CCc2ccccc2)C(=O)CCC(=O)O)CC1`, the fluorescence artifact activation was 46% (active). Under `O=C(O)C(c1ccccc1)N1C(=O)/C(=C\c2ccc(-c3ccc(Br)cc3)o2)SC1=S` (stereo unspecified) stands 68.3% (active); under `CCCCC1OC23CCCCC2C(C#N)(C(=N)O3)C1(C#N)C#N` (stereo unspecified), -0.04%.

Turning to `Cc1cccc(NC(=O)Cn2cnc3ccc(S(=O)(=O)N4CCC(C)CC4)cc3c2=O)n1`, the fluorescence artifact activation was 3.57%.

As for `CC(C)(ONC(=O)Nc1ccccc1Cl)C(=O)O`, the fluorescence artifact activation is 314% (active). `CCn1c(NC(=O)Nc2cccc(C)c2C)cc2sccc21`: the fluorescence artifact activation is 0.08%. For the molecule `COc1cc(N2CCCC2)c(OC)cc1/C=C(/C#N)c1cccc(Br)c1`, the fluorescence artifact activation is -0.03%. Regarding `CCN(CC)c1ccc2c(c1)oc(=O)c1c(Cl)cc(=O)oc12`, the fluorescence artifact activation is 21.4% (active). The figure for `CCOc1ccc(CNC(=O)c2ccc(Sc3ccc(Cl)cc3)c(NC(C)=O)c2)cc1` is 1.09%; for `O=C1CCN2C=Nc3cccc4ccc1c2c34` it is -0.03%; for `O=C(NCCCN1CCOCC1)C(=O)NCc1ccco1` it is 0.11%. The figure for `CCOc1cc(/C=C2\N=C(SC(C)C(N)=O)N(c3ccc(OC(F)F)cc3)C2=O)ccc1O` (stereo unspecified) is 3.79%; for `O=C(Nc1ccccc1)OC1CCC2CC1CCC2OC(=O)Nc1ccccc1` (stereo unspecified) it is -0.01%. As for `CC/C(=C/c1sc2ccccc2[n+]1CC)SC`, the fluorescence artifact activation is 2.16%. Under `CCOc1ccc(CCNC(=O)C2CCCN(S(=O)(=O)N3CCOCC3)C2)cc1OCC` (stereo unspecified) stands -0.05%; under `Cc1ccc(C(=O)Nc2ccc3c(c2)ncn3C)cc1`, 2.41%; under `CC(/C=C/c1ccc(N(C)C)cc1)=N/N=C1/NC(=O)CC(C(=O)Nc2ccc(Cl)cc2)S1` (stereo unspecified), 0.15%. Turning to `N/C(COc1cc(Cl)cc(Cl)c1)=N\O`, the fluorescence artifact activation was 21.9% (active). The figure for `CN1CCN(CCOc2ccc(Cc3ccccc3)cc2)CC1` is 0.23%; for `Cc1ccc2c(c1)CCCN2CC(=O)N(C)c1c(N)n(Cc2ccccc2)c(=O)[nH]c1=O` it is -0.05%; for `COc1ccc(OC)c(/C=N/N=C(\N)c2nonc2N)c1` it is 9.14%. Under `COc1ccc(COc2cc(-c3cccc(OC)c3)nc3ccc(NC(=O)c4ccc(C)cc4)cc23)cc1` stands 0.13%; under `C/C=C/c1ccc(OCCCNCC(C)O)c(OC)c1` (stereo unspecified), 112% (active).

For the molecule `COC(=O)C1=C(C)NC(=O)/C1=C\N(C)C`, the fluorescence artifact activation was 5.29%. For `CCC(=O)Nc1nc2c(c(=O)[nH]1)CCCC2`, the fluorescence artifact activation was 0.02%. Under `Cc1ccc(N2C3=C(C(=O)CC(C)(C)C3)C(c3cn(C)nc3C)C3=C2CC(C)(C)CC3=O)cc1` stands 8.85%; under `CCCCn1c(=O)[nH]c2nc3cc(N)ccc3nc2c1=O`, 0.06%. Under `CC(C)C[C@@H](CN=[N+]=[N-])N1CCN(C)CCC1=O` stands 0.09%.

Regarding `CCOC(=O)/C(C#N)=C\C=C1C=CN(C)C=C1`, the fluorescence artifact activation was 0.04%.

Turning to `Cc1sc2nc(COC(=O)c3cccc(S(=O)(=O)N(C)c4ccccc4)c3)[nH]c(=O)c2c1C`, the fluorescence artifact activation was 0.1%. Under `CCOc1ccc(N=C2NC(=O)S/C2=C\c2ccc(N(C)C)cc2)cc1` stands 1920% (active). Under `O=C(O)C1=C[C@H](c2ccccc2)C[C@H](OCc2ccc(CO)cc2)O1` stands 0.07%. Consider `CCn1c(CSCc2ccccc2)n[nH]c1=S`, for which the fluorescence artifact activation is 0.18%.
